Paper PMC3206162 (The international journal of biochemistry & cell biology, 2011)
Like-named read-outs stand apart in the source and are kept apart here. No end group written: not given here.

How the values were obtained:
MEC [1] = format: cell-based, human; conditions: 72 h
HUVEC [2] = assay: CytoTox-ONE LDH release cytotoxicity assay on HUVEC; conditions: 10μM peptide, 72 h
LEC [3] = tested on: LEC
cell apoptosis = conditions: cited from earlier work
LEC [4] = assay: RTCA E-plate LEC adhesion assay; format: cell-based, human; conditions: read-out: IC50 LEC adhesion; cell index at 1 h; 100, 33, 11, 3.7, 1.2μM
Method in brief: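 LEC seeded at 25,000 cells/well in EGM-2MV medium onto E-plate wells already holding peptide, so the cells dilute the peptide to its final concentration. Plate equilibrated 30 min at room temperature, then loaded into the RTCA system. Cell index analysed at 1 h as the adhesion read-out.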

LEC [5] = format: cell-based, human; conditions: 72 h
LEC [6] = conditions: 20 h
HUVEC [7] = format: cell-based, human; conditions: 72 h
MEC [8] = assay: CytoTox-ONE LDH release cytotoxicity assay on MEC; conditions: 72 h, complete media control = 100%; for LDH level, MEC: 10μM peptide; for LDH activity compared to the control, MEC: 100μM peptide
LEC [9] = assay: CytoTox-ONE LDH release cytotoxicity assay on LEC; conditions: 72 h, complete media control = 100%

## LLHISLLLIESRLE [SP5032]
MEC [1]
  IC50: 80.1 ± 47.9 µM
HUVEC [2]
  cytotoxic (LDH) activity, HUVEC: significant cytotoxic activity

## LLRISLLLIESWLE [SP5033]
MEC [1]
  IC50: 81.1 ± 37.2 µM
LEC [3]
  LDH activity compared to the control, LEC: significant LDH activity

## LLRISLLLIQSWLE [tilted PRL peptide, reference compound]
Cell apoptosis; ref Nguyen et al., 2006
  cell apoptosis: led to cell apoptosis

## LLRLLLLIESWLE [SP5030]
MEC [1]
  IC50: 93.2 ± 42.3 µM
HUVEC [2]
  cytotoxic (LDH) activity, HUVEC: significant cytotoxic activity

## LLRSSLILLQGSWF [SP5031]
LEC [4]
  IC50: 24.2 µM
LEC [5]
  IC50: 158 ± 122 µM
MEC [1]
  IC50: 83.4 ± 21.9 µM
LEC [6]
  IC50: 25.1 µM
HUVEC [7]
  IC50: 96.9 ± 34.3 µM

## LMRKSQILISSWF [SP5028]
MEC [8]
  LDH level, MEC: more than 150%
  LDH activity compared to the control, MEC: more than 200%
HUVEC [7]
  IC50: 58.2 ± 35.2 µM

## RLRLLTLQSWLL [SP5001]
LEC [9]
  LDH activity compared to the control, LEC: significant LDH activity
MEC [1]
  IC50: 52.4 ± 27.8 µM
MEC [8]
  LDH level, MEC: more than 150%
  LDH activity compared to the control, MEC: more than 200%
HUVEC [7]
  IC50: 50.7 ± 31.8 µM

B1: PRL protein: prolactin (PRL) protein (protein, UniProt P01236 29-227, looked up)
Prolactin: LPICPGGAARCQVTLRDLFDRAVVLSHYIHNLSSEMFSEFDKRYTHGRGFITKAINSCHTSSLATPEDKEQAQQMNQKDFLSLIVSILRSWNEPLYHLVTEVRGMQEAPEAILSKAVEIEEQTKRLLEGMELIVSQVHPETKENEIYPVWSGLPSLQMADEESRLSAYYNLLHCLRRDSHKIDNYLKLLKCRIIHNNNC
Cell apoptosis; prostate cancer model, ref Giuffrida et al., 2010
  apoptosis in a prostate cancer model: induced apoptosis
